Assay [1] concerns the target Adenosine receptor A2a (Homo sapiens) (UniProt P29274). The assay can be described thus: Displacement of [3H]ZM2421385 from adenosine A2A receptor expressed in human HeLa cell membranes at 1 uM incubated for 30 mins by scintillation counting method. The note with it: Cell membrane.
The target in assay [2] is T1, Adenosine receptor A2b (Homo sapiens) (UniProt P29275).
T1 sequence (whole entry): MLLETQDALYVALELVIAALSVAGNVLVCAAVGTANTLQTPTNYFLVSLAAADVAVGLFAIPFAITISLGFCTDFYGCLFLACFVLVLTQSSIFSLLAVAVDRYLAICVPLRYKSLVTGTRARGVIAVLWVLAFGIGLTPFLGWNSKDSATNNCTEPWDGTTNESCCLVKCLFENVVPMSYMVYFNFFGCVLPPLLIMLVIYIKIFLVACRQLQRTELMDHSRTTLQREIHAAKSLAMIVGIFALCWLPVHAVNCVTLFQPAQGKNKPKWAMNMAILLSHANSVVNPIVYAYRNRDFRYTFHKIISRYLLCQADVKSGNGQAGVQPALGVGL
As to the kind of experiment: Displacement of [3H]DPCPX from human adenosine A2B receptor expressed in HEK293 cell membranes at 1 uM incubated for 30 mins by scintillation counting method. The note with it: Cell membrane, filed as antagonist.

Assay [3] deals with T2, Adenosine receptor A3 (Homo sapiens) (UniProt P0DMS8).
T2 sequence (whole entry): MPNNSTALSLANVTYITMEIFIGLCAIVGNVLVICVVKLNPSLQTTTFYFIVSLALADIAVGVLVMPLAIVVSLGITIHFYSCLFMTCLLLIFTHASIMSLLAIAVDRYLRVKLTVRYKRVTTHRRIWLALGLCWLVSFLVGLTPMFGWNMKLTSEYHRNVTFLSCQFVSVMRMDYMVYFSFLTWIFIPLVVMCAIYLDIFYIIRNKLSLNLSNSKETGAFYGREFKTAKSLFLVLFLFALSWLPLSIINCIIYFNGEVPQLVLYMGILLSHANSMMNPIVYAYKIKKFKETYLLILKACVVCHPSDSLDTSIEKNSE
As to the kind of experiment: Displacement of [3H]NECA from adenosine A3 receptor expressed in human HeLa cell membranes at 1 uM incubated for 180 mins by scintillation counting method. The note with it: Cell membrane. The gist of the method: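 hA3AR in HeLa membranes (3 pmol/mg protein) with 10 nM [3H]NECA (KD 8.7 nM); nonspecific binding with 100 μM R-PIA; incubated 180 min at 25 °C, washed, filtered, radioactivity counted.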

Another assay addresses T3, Adenosine receptor A1 (Homo sapiens, UniProt P30542).
T3 sequence (P30542 whole entry): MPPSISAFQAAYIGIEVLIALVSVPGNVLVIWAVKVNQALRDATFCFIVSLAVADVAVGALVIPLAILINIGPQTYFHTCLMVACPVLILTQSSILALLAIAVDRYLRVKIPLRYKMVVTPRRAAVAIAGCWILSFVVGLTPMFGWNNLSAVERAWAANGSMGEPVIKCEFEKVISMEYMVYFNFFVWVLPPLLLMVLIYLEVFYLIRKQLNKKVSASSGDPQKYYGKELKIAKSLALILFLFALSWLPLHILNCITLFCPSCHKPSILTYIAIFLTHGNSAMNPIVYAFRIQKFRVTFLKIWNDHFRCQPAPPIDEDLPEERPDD
As to the kind of experiment: Displacement of [3H]DPCPX from human adenosine A1 receptor expressed in CHO cell membranes incubated for 60 mins by scintillation counting method. Further details: species or system Cell membrane.

Assay [4] has as its system PC-3. As to the kind of experiment: Antimigratory activity in human PC-3 cells assessed as reduction in cell migration at Ki level incubated for 72 hrs by crystal violet staining based confocal microscopy. It counts as functional. The gist of the method: (§1)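 Transwell migration, 8.0 μm pore polycarbonate membrane; 10⁵ cells seeded in serum-free medium in upper chamber, complete medium with 10% FBS below. Cells kept in RPMI 1640, 10% FBS. Migration scored after 72 h without or with treatment; migrated cells fixed in 4% paraformaldehyde, crystal violet stained, counted in five random fields; at least three chambers from three experiments.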

A further assay has as its system DU-145. The assay can be described thus: Antimigratory activity in human DU-145 cells assessed as reduction in cell migration at Ki level incubated for 72 hrs by crystal violet staining based confocal microscopy. In kind it is functional. The method in brief: as §1
Assay [5] concerns PC-3. The assay can be described thus: Antimetastatic activity in human PC-3 cells assessed as induction of actin skeleton reorganization at Ki level incubated for 72 hrs by confocal laser scanning microscopy. It counts as functional, cell-based.
For a further assay, the system named is LNCaP. The assay can be described thus: Antimigratory activity in human LNCaP cells assessed as reduction in cell migration at Ki level incubated for 72 hrs by crystal violet staining based confocal microscopy. In kind it is functional. The gist of the method:
as §1

Assay [6] deals with PC-3. The assay can be described thus: Antimetastatic activity in human PC-3 cells assessed as effect on cell shape at Ki level incubated for 72 hrs by confocal laser scanning microscopy. In kind it is functional, cell-based.
The target in assay [7] is T4, Adenosine receptor A1 (Homo sapiens) (UniProt P30542).
T4 sequence (whole entry): T3 sequence (P30542 whole entry)
The assay can be described thus: Displacement of [3H]DPCPX from human adenosine A1 receptor expressed in CHO cell membranes at 1 uM incubated for 60 mins by scintillation counting method. The note with it: Cell membrane.

The next assay addresses T5, Adenosine receptor A2b (Homo sapiens, UniProt P29275).
T5 sequence (P29275 whole entry): T1 sequence (whole entry)
As to the kind of experiment: Displacement of [3H]DPCPX from human adenosine A2B receptor expressed in HEK293 cell membranes incubated for 30 mins by scintillation counting method. Further details: species or system Cell membrane.

The source made the active and inactive calls. The rule behind the calls is not given here.

Sequence of Adenosine receptor A2a (Homo sapiens) (P29274 whole entry): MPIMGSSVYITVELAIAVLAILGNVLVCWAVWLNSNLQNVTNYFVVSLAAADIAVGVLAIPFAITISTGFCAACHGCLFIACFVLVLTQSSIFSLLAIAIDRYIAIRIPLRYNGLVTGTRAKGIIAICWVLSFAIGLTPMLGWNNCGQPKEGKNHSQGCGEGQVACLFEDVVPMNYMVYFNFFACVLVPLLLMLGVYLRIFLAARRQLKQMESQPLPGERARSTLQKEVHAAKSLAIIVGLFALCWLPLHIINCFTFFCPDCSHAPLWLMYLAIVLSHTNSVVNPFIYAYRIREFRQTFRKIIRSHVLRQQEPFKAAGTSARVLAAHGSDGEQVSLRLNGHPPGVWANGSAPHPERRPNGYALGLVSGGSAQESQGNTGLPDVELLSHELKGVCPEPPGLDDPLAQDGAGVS

For `CC1=C(C(=O)OCc2ccccc2)C(c2ccco2)NC(=O)N1C` (racemic), the values for the inhibition in assay [1], in assay [2] and in assay [3] were 37%, 41% and 11%, respectively. The same compound came in with a Ki at Adenosine receptor A1 of 1.74 µM.
Consider `CCCn1c(=O)[nH]c2nc(-c3ccc(S(=O)(=O)N4CCN(c5ccc(Cl)cc5)CC4)cc3)[nH]c2c1=O`, for which the outcome with PC-3 [4], with DU-145, in the assay with PC-3 [5], in the assay on LNCaP and with PC-3 [6] was Active.
In the case of `CC1=C(c2ncc(C)o2)C(c2ccoc2)NC(=O)N1` (racemic), the inhibition in [1] is 14%; in assay [7], 21%; in assay [3], 1%. This compound also had a Ki at Adenosine receptor A2b of 0.801 µM.
On the same counts, the results for `CC1=C(c2ncc(C)o2)C(c2ccco2)NC(=O)N1` (racemic) are 23%, 27%, 4% and 0.905 µM.
As for `CC1=C(C(=O)OC2CCCC2)C(c2ccco2)NC(=O)N1` (racemic), the inhibition in assay [1] amounted to 23%; in assay [7], 1%; in [3], 14%. Besides, the Ki at Adenosine receptor A2b was found to be 0.577 µM.
As to `CC1=C(C(=O)CC(C)C)C(c2ccco2)NC(=O)N1` (racemic), the inhibition in [1] was 6%; in [7], 16%; in assay [3], 31%. Besides, the affinity at Adenosine receptor A2b corresponds to a Ki of 0.24 µM.
Taken in the same sequence, the figures for `CC1=C(C(=O)OC(C)C)[C@@H](c2ccco2)NC(=S)N1` were 13%, 8%, 1% and 0.0063 µM.
Taken in the same sequence, the figures for `CC1=C(C(=O)C2CC2)C(c2ccco2)NC(=O)N1` (racemic) were 2%, 2%, 7% and 1.06 µM.
On the same counts, the results for `CC1=C(C(=O)OC(C)(C)C)C(c2ccoc2)NC(=S)N1` (racemic) are 15%, 18%, 19% and 1.89 µM.
`CC1=C(C(=O)OCC(C)C)C(c2ccco2)NC(=O)N1` (racemic): the inhibition turned out to be 36% in assay [1], 27% in [7] and 13% in assay [3]. In addition, the affinity at Adenosine receptor A2b, expressed as Ki, was 0.199 µM.
On the same counts, the results for `CC1=C(C(=O)OC2CCCC2)C(c2ccsc2)NC(=O)N1` (racemic) are 1%, 5%, 5% and 0.659 µM.
Taken in the same sequence, the figures for `CC1=C(C(=O)OC2CCC2)C(c2cccs2)NC(=O)N1` (racemic) were 26%, 24%, 2% and 1.09 µM.
Taken in the same sequence, the figures for `COC(=O)C1=C(C)N=C(S)NC1c1ccco1` (racemic) were 20%, 11%, 1% and 0.984 µM.
For `CC1=C(C(=O)OCC2CCC2)C(c2ccoc2)NC(=O)N1` (racemic), the results for the inhibition in [1], in [7] and in [3] were 25%, 46% and 2%, respectively. Also, the Ki on Adenosine receptor A2b came to 0.739 µM.
`CC1=C(C(=O)CC(C)C)C(c2ccoc2)NC(=O)N1` (racemic): the inhibition in assay [1] came to 20%; in [7], 23%; in assay [3] it was 18%. This compound also showed a Ki at Adenosine receptor A2b of 1.01 µM.
With `CC1=C(C(=O)OCC(C)C)C(c2ccoc2)NC(=O)N1` (racemic), the inhibition in assay [1] worked out at 31%; in assay [3] it was 16%. Besides, the Ki amounted to 0.326 µM at Adenosine receptor A2b and 3.09 µM at Adenosine receptor A1.
For `CC1=C(C(=O)OC(C)(C)C)C(c2ccoc2)NC(=O)N1` (racemic), the results for the inhibition in assay [1], in assay [7] and in [3] were 9%, 11% and 2%, respectively. In addition, the Ki at Adenosine receptor A2b was found to be 4.44 µM.
Taken in the same sequence, the figures for `CCC(C)OC(=O)C1=C(C)NC(=O)NC1c1ccoc1` (racemic) were 1%, 13%, 11% and 0.201 µM.
For `CC1=C(C(=O)OCc2ccccc2)C(c2ccoc2)NC(=O)N1` (racemic), the values for the inhibition in assay [1], in assay [7] and in assay [3] were 24%, 41% and 1%, respectively. Also, on Adenosine receptor A2b, the Ki is 6.65 µM.
For the compound `CC1=C(C(=O)OCC2CC2)C(c2ccco2)NC(=O)N1` (racemic), the figures for the inhibition in [1], in assay [7] and in [3] were 36%, 29% and 1%, respectively. Affinity on Adenosine receptor A2b was put at a Ki of 0.138 µM.
On the same counts, the results for `CC1=C(C(=O)OCC2CC2)C(c2ccoc2)NC(=O)N1` (racemic) are 43%, 29%, 3% and 0.426 µM.
Taken in the same sequence, the figures for `CCC(C)OC(=O)C1=C(C)NC(=O)NC1c1ccco1` (racemic) were 1%, 6%, 3% and 0.0843 µM.

(Values after ChEMBL document CHEMBL4765483 (J Med Chem, 2021).)
